# Most compounds without a hit are left out; they make up all but 2.5% or so of the library.
# ADAM10 inh – human ADAM10 inhibitors, primary screen, biochemical, QFRET, HTS. recombinant ADAM10, EDANS/DABCYL FRET peptide cleavage, 3 h. inhibition, % at 7 µM. hit rate 0.62% among 370,000. Disintegrin and metalloproteinase domain-containing protein 10 (Homo sapiens), O14672;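 active means inhibition above a per-campaign cutoff equal to the mean of compounds falling between control-based bounds plus 3 SD, cut at about 20% in these data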;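 further: 0% = DMSO wells while the 100% control is not disclosed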
# NR2E3 ag-1 – inhibitors of NR2E3-RetCOR corepressor binding, primary screen, NR2E3 agonist project, biochemical, TR-FRET, GST-NR2E3, biotin-RetCOR | 1536-well | inhibition of corepressor binding, % at 4.78 µM | hit rate 0.12% among 320,000;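 active means percent inhibition above the cutoff of mean plus 3 SD of all tested compounds, set per screening campaign, cut at about 20% in these data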;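 further: 0% = DMSO wells and 100% = biotin wells as full block of FRET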
#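 Test system – NR2E3–RetCOR corepressor complex · Quantity – NR2E3 fusion 1.35 nM · Buffer or medium – Tris pH 7.5 · Incubation – Compound–protein incubation for 5 h at 4 °C · Technique – TR-FRET, Eu(K)-anti-GST donor, streptavidin-D2 acceptor, ex 340, em 617/671 nm · Evaluation – percent inhibition of 671/617 nm emission ratio versus biotin and DMSO controls · Plate – 1536-well format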
# GASC-1 inh – inhibitors of GASC-1 histone demethylase, primary screen, biochemical, fluorescence, DELFIA europium; hit rate 0.069% among 330,000; AID 2099, 2009; inhibition, % at 2.35 µM; Lysine-specific demethylase 4C (Homo sapiens), Q9H3R0; GST-JMJD2C(1-420) H3K9me3 demethylation;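 active means more than half of a compound's replicate wells show inhibition beyond 50%, single wells judged on their own value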;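 further: signal counts dimethyl H3K9 product captured on neutravidin plate; 0% = median of DMSO wells and 100% = 0.3 times that DMSO median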
# Target sequence (Q9H3R0 1-420 limits assumed): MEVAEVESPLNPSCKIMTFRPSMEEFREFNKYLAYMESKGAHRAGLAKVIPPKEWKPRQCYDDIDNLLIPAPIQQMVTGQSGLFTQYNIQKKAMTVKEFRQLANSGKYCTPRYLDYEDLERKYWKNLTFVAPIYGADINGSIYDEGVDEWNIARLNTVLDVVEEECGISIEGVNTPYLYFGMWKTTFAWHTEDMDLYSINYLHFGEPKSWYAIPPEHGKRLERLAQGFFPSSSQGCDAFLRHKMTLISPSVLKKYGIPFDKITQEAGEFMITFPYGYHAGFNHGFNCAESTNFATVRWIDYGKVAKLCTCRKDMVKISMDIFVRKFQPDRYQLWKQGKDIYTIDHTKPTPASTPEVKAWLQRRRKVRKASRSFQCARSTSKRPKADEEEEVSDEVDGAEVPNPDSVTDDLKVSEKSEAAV
# proKLK7 act – proKLK7 zymogen activators, primary screen, biochemical, fluorescence intensity; AID 652039, 2013; hit rate 0.9% among 370,000; purified proKLK7, EDANS-DABCYL substrate fluorescence; 100% is mature enzyme control, 0% vehicle; activation, % at 7 µM;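 active means activation above the mean of all tested compounds plus 3 SD, computed per campaign excluding outliers beyond control limits, cut at about 13% in these data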
# ADAM17 inh – ADAM17 inhibitors, primary screen, biochemical, QFRET | inhibition, % at 6.95 µM | AID 720648, 2013 | hit rate 0.83% among 370,000 | Disintegrin and metalloproteinase domain-containing protein 17 (Homo sapiens), P78536 | recombinant ADAM17, EDANS/DABCYL FRET peptide cleavage;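 active means inhibition above the mean of compounds lying between control limits plus 3 SD, set per campaign, cut at about 8.5% in these data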;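 further: 0% = DMSO-only wells as the low control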
# NR2E3 ag-2 – NR2E3 agonists in two-hybrid cells, primary screen, cell-based, luminescence, CHO-S, Gal4-NCOR/VP16-NR2E3. AID 602229, 2012. hit rate 0.35% among 360,000. luciferase. inhibition of corepressor binding, % at 3.98 µM. Photoreceptor-specific nuclear receptor (Homo sapiens), Q9Y5X4;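 active means inhibition above the mean of all tested compounds plus 3 SD, cut at about 70% in these data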;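 further: 0% = DMSO with NR2E3 transfected cells and 100% = cells lacking NR2E3 construct; higher means lower luciferase signal from less NR2E3 corepressor binding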
# ADAM10 ctr – ADAM10 inhibitors, counter-screen for ADAM17 exosite inhibitor project, biochemical, FRET, human ADAM10; inhibition, % at 6.95 µM; hit rate 47% among 2,900; shares compounds with ADAM17 inh; recombinant ADAM10, EDANS/DABCYL FRET peptide cleavage, 3 h;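 active means mean inhibition over the triplicate runs exceeds the activity threshold set in the earlier primary screen, cut at about 20% in these data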;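 further: 0% = DMSO wells and 100% = marimastat wells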
# ADAM17 confirm – ADAM17 inhibitors, hit retest, confirmation, biochemical, QFRET peptide cleavage | shares compounds with ADAM17 inh | inhibition, % at 6.95 µM | recombinant ADAM17, EDANS/DABCYL QFRET peptide cleavage | hit rate 65% among 2,900;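 active means mean inhibition across replicates above the hit cutoff set in the primary screen, cut at about 8.5% in these data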;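 further: 0% = DMSO wells and 100% = marimastat wells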
# Starred values were filed as active, the others as inactive; · = not tested or not shown.
SMILES,ADAM10 inh,NR2E3 ag-1,GASC-1 inh,proKLK7 act,ADAM17 inh,NR2E3 ag-2,ADAM10 ctr,ADAM17 confirm
NC(=O)c1ccnc2c(O)cccc12,1,-4,5,1,-6,-19,·,·
O=C1CC(Nc2ccc3ccccc3c2)C(=O)N1Cc1ccccc1 (stereo not drawn),9,-2,12,2,10.0*,-10,12,11*
CC(=O)c1cccc(N=C2NC(=O)CS2)c1,-4,-1,3,0,-3,-1,·,·
COc1cc(NC(=O)c2ccc(S(=O)(=O)N(C)c3ccccc3OC)cc2)cc(OC)c1,19,·,5,0,9.4*,-43,25*,13*
CN(N)c1nc(C(F)(F)F)nc2ccccc12,-5,1,-31,0,-1,-28,·,·
COc1cccc(C(=O)Nc2cccc3c2ccc2cccn23)c1,3,1,4,3,-2,-7,·,·
CCN(CC(=O)Nc1c(F)cccc1F)C(=O)/C=C/c1cn(Cc2ccccc2)nc1-c1cccnc1,-21,-5,42,0,-7,16,·,·
Cc1ccc(OCCOc2ccc(Br)cc2)c([N+](=O)[O-])n1,18,-2,6,0,3,-97,·,·
Cc1c(C(=O)N(Cc2ccc(N(C)C)cc2)CC2CCCO2)oc2ccccc12 (stereo not drawn),11,1,-9,0,10.0*,15,-6,1
Cc1ccc(NC(=O)C(OC(=O)c2cc(C)oc2C)c2ccccc2)cc1 (stereo not drawn),14,3,-7,0,11*,-2,16,12*
CN(C(=O)CCN1CCCO1)C1CCCN(Cc2ccccc2F)C1 (stereo not drawn),-2,1,5,0,9.0*,-26,15,7
CC1CCc2c(C(=O)Oc3cccc(-n4cnnn4)c3)csc2C1 (stereo not drawn),19,-4,0,0,8.8*,-46,15,11*
O=C(CN1CCOCC1)Nc1ccccc1F,7,-3,-6,0,9.1*,-30,-2,-1
Cc1ccc(S(=O)(=O)n2cccc2/C=C/[N+](=O)[O-])cc1,-13,·,·,1,-3,-3,·,·
Cc1ccc(CNC(=O)C(=O)NCC2OCCN2S(=O)(=O)c2ccc(C)cc2)cc1 (stereo not drawn),-6,1,1,0,11*,-16,-7,1
O=C1c2ccccc2C(=O)N1CCCc1cn(C[C@H]2CC[C@H](Cn3cc(CCCN4C(=O)c5ccccc5C4=O)nn3)O2)nn1,-3,·,·,0,3,8,·,·
